Active and inactive are the calls of the source. Unless noted, no stated cut-off is given here; in the data, active means inhibition above about 30%; inactive means the rest.

A short description of assay [1]: reducers of endogenous Her2 protein level, primary screen, SKBR3 breast tumor cells, AlphaScreen, ATP viability (AID 461;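 active means Her2 level under about 52% in both replicate screens, with viability over 70% of control, limit read from the data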;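 on Her2 level: lower value means less Her2 protein in the cells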;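 on viability: percent of carrier control wells set as 100% viability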). The following applies: 18-24 h, measured here: SKBR3 viability, ATP luminescence, at 10 µM. (In Alpha technology, singlet oxygen from a donor bead excites a nearby acceptor bead.)
In assay [2] the target is Receptor tyrosine-protein kinase erbB-2 (Homo sapiens) (UniProt P04626). The description is as above. The note with it: 18-24 h, at 10 µM, stronger effect = lower value.
Assay [3] in a line: SK-BR-3 cell growth inhibitors, pilot screen, 24 h, human (AID 572;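 active means viability at or below 10% of carrier control in both of two separate runs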;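 further: compound exposure lasted between 18 and 24 h rather than exactly 24 h; 100% = carrier-treated control wells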). The note with it: SK-BR-3 viability, CellTiter-Glo luminescence, at 10 µM, stronger effect = lower value. On the technique in general: Cellular ATP, detected with luciferase, serves as a proxy for viable cell number.
The nature of assay [4]: HUVEC growth inhibition – cell-based, human, primary screen (AID 575;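 active means viability at or below 30% in both replicate assays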;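 further: 100% = median of untreated cell wells with 0.1% DMSO on each plate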). The note with it: HUVEC proliferation, CellTiter-Glo luminescence, 72 h; at 10 µM; stronger effect = lower value. A digest of the protocol:
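Assay system: primary human umbilical vein endothelial cells / Buffer or medium: endothelial basal medium with 2% FBS plus growth supplements / Compound dosing: one dose, 10 µM final, 0.1% DMSO / Timing: 72 h treatment at 37 °C / Signal: CTG luminescence / Benchmarks: 32 DMSO-only cell-control wells (high), 32 MePR drug-control wells (low) per plate / Plate: collagen-coated 384-well format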

Assay [5] in a line: growth inhibitors of H69AR lung tumor, primary screen, human, duplicate replicates (AID 580;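 active means viability at or under a set limit in both replicates, limit being median viability minus 3 SD, cut at about 48% in these data, passing the limit was not always enough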;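 further: 100% = mean luminescence of untreated wells and 0% = no signal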). The following applies: H69AR lung tumor cells viability, ATP luminescence, 72 h; at 10 µM; stronger effect = lower value.
A short description of assay [6]: reversal of MRP1-mediated doxorubicin resistance, pilot screen, H69AR cells, doxorubicin co-treatment (AID 601;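 active means viability loss from added drug above about 55%, and viability with drug at most 40%, in both replicates, limit read from the data, passing the limit was not always enough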). The note with it: CellTiter-Glo, 72 h, at 10 µM; for differential viability (reversal): stronger effect = higher value.
Assay [7] is described as follows: 384-well plate pilot, post-Golgi transport modulator project, inhibition of yeast transport mutant growth (AID 636; in the data active means inhibition above about 31%). The note with it: absorbance 615 nm, about 18 h, stronger effect = higher value.
Assay [8] is described as follows: growth suppression of yeast trafficking mutant, preliminary HTS, modulators of trafficking downstream of Golgi apparatus project, 1536-format plate, OD 615 nm (AID 637). The note with it: yeast transport mutant growth, absorbance 615 nm, 18 h; stronger effect = higher value.
The mark [9] stands for this setting: H69AR cells + 2 uM doxorubicin, measured here: viability with 2 uM doxorubicin, stronger effect = lower value.
The mark [10] stands for this setting: H69AR cells, compound alone cytotoxicity.

Sequence of Receptor tyrosine-protein kinase erbB-2 (Homo sapiens) (P04626 whole entry, looked up): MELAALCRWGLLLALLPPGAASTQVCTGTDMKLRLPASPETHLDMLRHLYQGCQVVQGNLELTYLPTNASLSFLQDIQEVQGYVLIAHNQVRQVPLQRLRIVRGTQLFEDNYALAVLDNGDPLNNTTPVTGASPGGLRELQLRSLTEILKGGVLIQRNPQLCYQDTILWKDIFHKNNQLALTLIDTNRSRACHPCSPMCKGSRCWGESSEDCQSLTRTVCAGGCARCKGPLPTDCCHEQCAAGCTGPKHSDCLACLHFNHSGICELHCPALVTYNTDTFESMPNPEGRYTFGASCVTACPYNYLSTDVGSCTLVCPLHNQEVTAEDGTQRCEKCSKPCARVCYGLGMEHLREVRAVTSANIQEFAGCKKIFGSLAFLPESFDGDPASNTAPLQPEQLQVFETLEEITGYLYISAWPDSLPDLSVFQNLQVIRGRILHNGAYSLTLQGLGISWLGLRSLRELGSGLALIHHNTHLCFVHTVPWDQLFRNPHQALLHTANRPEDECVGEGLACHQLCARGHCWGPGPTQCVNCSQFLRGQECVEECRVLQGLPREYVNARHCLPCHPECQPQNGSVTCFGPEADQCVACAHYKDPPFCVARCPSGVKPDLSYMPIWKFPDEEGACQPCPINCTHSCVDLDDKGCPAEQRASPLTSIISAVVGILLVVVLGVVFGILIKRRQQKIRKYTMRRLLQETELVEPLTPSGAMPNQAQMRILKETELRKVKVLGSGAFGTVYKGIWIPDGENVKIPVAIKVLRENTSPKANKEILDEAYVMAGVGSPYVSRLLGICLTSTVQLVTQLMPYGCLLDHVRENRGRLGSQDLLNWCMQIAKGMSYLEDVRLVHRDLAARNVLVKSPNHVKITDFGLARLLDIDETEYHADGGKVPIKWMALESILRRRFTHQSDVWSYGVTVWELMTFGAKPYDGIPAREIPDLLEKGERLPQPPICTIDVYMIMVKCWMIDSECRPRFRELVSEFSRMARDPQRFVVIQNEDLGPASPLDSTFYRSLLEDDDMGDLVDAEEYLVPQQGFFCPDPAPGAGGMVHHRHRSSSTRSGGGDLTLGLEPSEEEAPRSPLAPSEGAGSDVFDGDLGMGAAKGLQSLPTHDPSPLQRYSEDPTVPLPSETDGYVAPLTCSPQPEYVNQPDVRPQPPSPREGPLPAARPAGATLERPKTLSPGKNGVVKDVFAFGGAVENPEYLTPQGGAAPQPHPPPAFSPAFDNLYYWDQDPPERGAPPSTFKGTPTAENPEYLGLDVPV

The viability is a read-out of living cells in per cent, often relative to untreated cells. Usually inhibition stands for the relative decrease from the control value, in per cent. In the case of `CCC(=O)N1CCc2cc(S(=O)(=O)CCC(=O)Nc3nc(C)cs3)ccc21`, the viability was 106% in assay [1]; 106% (inactive) in assay [3]; 90.5% (inactive) in assay [4]; 74.4% (inactive) in assay [5]; 66.8% in assay [6] (setting [9]); 74.4% in assay [6] (setting [10]). Also, the Her2 level in assay [2] was 85% (inactive). Further, in assay [6] (H69AR cells + 2 uM doxorubicin), the differential viability (reversal) is 7.69% (inactive). In addition, the inhibition in assay [7] was -4.8% (inactive); in assay [8] it was -5.9% (inactive).
For `Cc1ccc(-c2cn3cccnc3n2)cc1NC(=O)c1ccc(Br)o1`, the viability was 95.5% in assay [1]; 95.5% (inactive) in assay [3]; 97.6% (inactive) in assay [4]; 88.5% (inactive) in assay [5]; 80% in assay [6] (setting [9]); 88.5% in assay [6] (setting [10]). The Her2 level in assay [2] is 86.5% (inactive). For the same molecule, the differential viability (reversal) in assay [6] (H69AR cells + 2 uM doxorubicin) is 8.45% (inactive). Besides, the inhibition in assay [7] is -0.39% (inactive); in assay [8], -7.46% (inactive).
Regarding `Fc1cccc(-c2cc3nc4c(c(N5CCN(c6cnccn6)CC5)n3n2)CCCC4)c1`, the viability was 104% in assay [1]; 104% (inactive) in assay [3]; 86.9% (inactive) in assay [4]; 89.2% (inactive) in assay [5]; 83.6% in assay [6] (setting [9]); 89.2% in assay [6] (setting [10]). For the same molecule, the Her2 level in assay [2] was 78% (inactive). In assay [6] (H69AR cells + 2 uM doxorubicin), the differential viability (reversal) was 5.59% (inactive). For the same molecule, the inhibition is -5.58% (inactive) in assay [7] and 0.16% (inactive) in assay [8].
For the molecule `CC(C)C(c1nnnn1C1CCCC1)N1CCN(C(=O)c2ccco2)CC1` (stereo not given), the viability in assay [1] was 114%; in assay [3], 114% (inactive); in assay [4], 82.1% (inactive); in assay [5] it was 88.8% (inactive); in assay [6] (setting [9]) it was 72.9%; in assay [6] (setting [10]), 88.8%. The Her2 level in assay [2] was 96% (inactive). Further, the differential viability (reversal) in assay [6] (H69AR cells + 2 uM doxorubicin) is 15.8% (inactive). The inhibition is -1.82% (inactive) in assay [7] and -11.8% (inactive) in assay [8].
As to `COc1ccccc1C(O)P(=O)(OC(C)C)c1ccc(N(C)C)cc1` (stereo not given), the viability is 101% in assay [1]; 101% (inactive) in assay [3]; 104% (inactive) in assay [4]; 98.1% (inactive) in assay [5]; 86.5% in assay [6] (setting [9]); 98.1% in assay [6] (setting [10]). In addition, in assay [2], the Her2 level was 120% (inactive). Also, in assay [6] (H69AR cells + 2 uM doxorubicin), the differential viability (reversal) is 11.6% (inactive). In addition, the values for the inhibition in assay [7] and in assay [8] were -6.53% (inactive) and -5% (inactive), respectively.
In the case of `O=C(OCCCN1C(=O)c2ccccc2C1=O)c1ccco1`, the viability was 102% in assay [1]; 102% (inactive) in assay [3]; 96% (inactive) in assay [4]; 95.2% (inactive) in assay [5]; 93.9% in assay [6] (setting [9]); 95.2% in assay [6] (setting [10]). The Her2 level in assay [2] is 105% (inactive). Besides, the differential viability (reversal) in assay [6] (H69AR cells + 2 uM doxorubicin) is 1.29% (inactive). Besides, the inhibition in assay [7] is 0.79% (inactive); in assay [8], -0.16% (inactive).
Take `CN(C)CC(=O)N1c2ccccc2CCc2ccc(NC(=O)c3ccc(N)cc3)cc21`: the viability is 103% in assay [1]; 103% (inactive) in assay [3]; 82.1% (inactive) in assay [4]; 83.8% (inactive) in assay [5]; 88.7% in assay [6] (setting [9]); 83.8% in assay [6] (setting [10]). The Her2 level in assay [2] was 102% (inactive). Further, in assay [6] (H69AR cells + 2 uM doxorubicin), the differential viability (reversal) is -4.88% (inactive). For the same molecule, the inhibition in assay [7] was -5.79% (inactive); in assay [8] it was 4.26% (inactive).
Take `CCn1c(CSc2nnc(-c3cccnc3)n2-c2ccccc2C)nc2cc(C(=O)O)ccc21`: the viability in assay [1] is 95.5%; in assay [3] it was 95.5% (inactive); in assay [4], 94% (inactive); in assay [5], 99.1% (inactive); in assay [6] (setting [9]), 87.8%; in assay [6] (setting [10]), 99.1%. The Her2 level in assay [2] was 109% (inactive). Also, the differential viability (reversal) in assay [6] (H69AR cells + 2 uM doxorubicin) is 11.4% (inactive). The inhibition was -3.56% (inactive) in assay [7] and -7.3% (inactive) in assay [8].
On to `CC(=O)NCc1cccc(CNC(C)=O)n1`, for which the viability in assay [1] was 84.5%; in assay [3], 84.5% (inactive); in assay [4], 88.4% (inactive); in assay [5], 98% (inactive); in assay [6] (setting [9]), 90.1%; in assay [6] (setting [10]), 98%. Besides, the Her2 level in assay [2] was 82.5% (inactive). Besides, the differential viability (reversal) in assay [6] (H69AR cells + 2 uM doxorubicin) is 7.96% (inactive). Besides, the inhibition is -6.8% (inactive) in assay [7] and -6.67% (inactive) in assay [8].
`O=C1c2ccccc2C(Nc2ccc3c(c2)OCCO3)N1Cc1ccco1` (stereo not given): the viability in assay [1] was 106%; in assay [3] it was 106% (inactive); in assay [4], 87.7% (inactive); in assay [5] it was 80.7% (inactive); in assay [6] (setting [9]), 103%; in assay [6] (setting [10]) it was 80.7%. The Her2 level in assay [2] is 112% (inactive). The differential viability (reversal) in assay [6] (H69AR cells + 2 uM doxorubicin) was -22.6% (inactive). Further, the inhibition in assay [7] is 4.23% (inactive); in assay [8], -1.5% (inactive).
Regarding `COc1ccc(CNS(=O)(=O)c2ccc3oc(C(=O)O)c(C)c3c2)cc1`, the viability in assay [1] is 103%; in assay [3], 103% (inactive); in assay [4], 111% (inactive); in assay [5], 92.2% (inactive); in assay [6] (setting [9]), 91.6%; in assay [6] (setting [10]) it was 92.2%. Further, in assay [2], the Her2 level is 93% (inactive). Besides, the differential viability (reversal) in assay [6] (H69AR cells + 2 uM doxorubicin) is 0.665% (inactive). Besides, the inhibition was -3.64% (inactive) in assay [7] and -2.46% (inactive) in assay [8].
Turning to `Cn1c(N2CCC(C(N)=O)CC2)nc2c1c(=O)n(Cc1ccc(Br)cc1)c(=O)n2C`, the viability is 95% in assay [1]; 95% (inactive) in assay [3]; 98.5% (inactive) in assay [4]; 102% (inactive) in assay [5]; 93.8% in assay [6] (setting [9]); 102% in assay [6] (setting [10]). The Her2 level in assay [2] is 84.5% (inactive). In addition, the differential viability (reversal) in assay [6] (H69AR cells + 2 uM doxorubicin) is 8.06% (inactive). Moreover, the inhibition is 3.38% (inactive) in assay [7] and -5.08% (inactive) in assay [8].
As for `COc1ccc(N2C(=O)C3CCCN3C2c2ccc(F)cc2)cc1Cl` (stereo not given), the viability is 102% in assay [1]; 102% (inactive) in assay [3]; 84.2% (inactive) in assay [4]; 87.4% (inactive) in assay [5]; 88.7% in assay [6] (setting [9]); 87.4% in assay [6] (setting [10]). Besides, the Her2 level in assay [2] was 93.5% (inactive). In addition, the differential viability (reversal) in assay [6] (H69AR cells + 2 uM doxorubicin) is -1.33% (inactive). Besides, the inhibition in assay [7] was 0.39% (inactive); in assay [8] it was -6.94% (inactive).
In the case of `COc1ccc(Cl)cc1NC(=O)COc1cccc(-n2cnnn2)c1`, the viability in assay [1] was 110%; in assay [3], 110% (inactive); in assay [4] it was 98.5% (inactive); in assay [5], 86.4% (inactive); in assay [6] (setting [9]) it was 81.5%; in assay [6] (setting [10]), 86.4%. Further, the Her2 level in assay [2] was 80% (inactive). In assay [6] (H69AR cells + 2 uM doxorubicin), the differential viability (reversal) is 4.85% (inactive). In addition, the inhibition in assay [7] was -5.87% (inactive); in assay [8], 1.61% (inactive).
Regarding `Cc1cccc2cc(C#N)c(NCCNC(=O)NC3CCCCC3)nc12`, the viability in assay [1] was 97.5%; in assay [3], 97.5% (inactive); in assay [4], 48.3% (inactive); in assay [5] it was 75.1% (inactive); in assay [6] (setting [9]), 82.7%; in assay [6] (setting [10]), 75.1%. In addition, the Her2 level in assay [2] is 84.5% (inactive). The differential viability (reversal) in assay [6] (H69AR cells + 2 uM doxorubicin) was -7.59% (inactive). In addition, the inhibition in assay [7] was -2.37% (inactive); in assay [8] it was -3.45% (inactive).
In the case of `CN(CC(=O)Nc1sccc1C#N)C1CCCCC1`, the viability is 106% in assay [1]; 106% (inactive) in assay [3]; 89.8% (inactive) in assay [4]; 93.2% (inactive) in assay [5]; 87.7% in assay [6] (setting [9]); 93.2% in assay [6] (setting [10]). For the same molecule, the Her2 level in assay [2] was 104% (inactive). In addition, the differential viability (reversal) in assay [6] (H69AR cells + 2 uM doxorubicin) was 5.53% (inactive). Also, the results for the inhibition in assay [7] and in assay [8] were -6.67% (inactive) and -4.44% (inactive), respectively.

The values above are taken from PubChem BioAssay.
